What all share (assay type): functional
The test system of experiment [1] is Candida albicans. Briefly: Antifungal activity against Candida albicans at 250 ug/ml after 48 hrs by agar well diffusion technique. To be noted: read-out: IZ.
The subject of experiment [2] is Candida albicans. Briefly: Antifungal activity against Candida albicans after 48 hrs by agar well diffusion technique.
Experiment [3] deals with Klebsiella pneumoniae. As to the kind of experiment: Antibacterial activity against Klebsiella pneumoniae at 250 ug/ml after 48 hrs by agar well diffusion technique. To be noted: read-out: IZ. The method, boiled down: (§1)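 Cup-plate agar well diffusion on nutrient agar, set for 1–1.5 h. Cups of 10 mm were bored with a sterile cork borer, and test solution was added by sterile syringe. Plates were incubated at 37 °C for 48 h. The read-out was inhibition zone diameter in mm, graded 0–6 mild, 7–13 moderate and 14–26 efficacy. Ciprofloxacin was the standard; 10% DMSO served as solvent control.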

The test system of experiment [4] is Nakaseomyces glabratus. Briefly: Antifungal activity against Candida glabrata HO3 at 250 ug/ml after 48 hrs by agar well diffusion technique. To be noted: read-out: IZ.
In experiment [5] the test system is Proteus vulgaris. As to the kind of experiment: Antibacterial activity against Proteus vulgaris at 250 ug/ml after 48 hrs by agar well diffusion technique. Conditions: read-out: IZ. The method, boiled down: as §1
The subject of experiment [6] is Staphylococcus aureus. As to the kind of experiment: Antibacterial activity against Staphylococcus aureus 209p at 250 ug/ml after 48 hrs by agar well diffusion technique. Conditions: read-out: IZ. The method, boiled down:
as §1

Experiment [7] relates to Nakaseomyces glabratus. Briefly: Antifungal activity against Candida glabrata HO3 after 48 hrs by agar well diffusion technique.
The test system of experiment [8] is Pichia kudriavzevii. Briefly: Antifungal activity against Candida krusei GO3 after 48 hrs by agar well diffusion technique.
The subject of experiment [9] is Aspergillus fumigatus. As to the kind of experiment: Antifungal activity against Aspergillus fumigatus at 250 ug/ml after 48 hrs by agar well diffusion technique. Conditions: read-out: IZ. The method, boiled down: as §1
In experiment [10] the test system is Pichia kudriavzevii. Briefly: Antifungal activity against Candida krusei GO3 at 250 ug/ml after 48 hrs by agar well diffusion technique. Conditions: read-out: IZ.
The test system of experiment [11] is Escherichia coli. As to the kind of experiment: Antibacterial activity against Escherichia coli ESS 2231 at 250 ug/ml after 48 hrs by agar well diffusion technique. To be noted: read-out: IZ. In a few lines: as §1

In brackets after ≈: the same amount, converted by molar mass.

`O=C(/C=C/C=C/c1ccccc1)c1ccc(N2CCNCC2)cc1`: the zone of inhibition at 250 µg/mL in experiment [1] was found to be 9 mm; in [3] it was 5 mm; in experiment [4], 6 mm; in experiment [5] it was 8 mm; in [6], 10 mm; in experiment [9] it was 14 mm. Also, the results for the zone of inhibition at 250 µg/mL in experiment [10] and in experiment [11] were 14 mm and 16 mm, respectively. The MIC50 was 90 µg/mL (≈ 283 µM) in experiment [2], 75 µg/mL (≈ 236 µM) in [7] and 60 µg/mL (≈ 188 µM) in [8].
Regarding `O=C(/C=C/c1ccccc1)c1cc(Cl)sc1Cl`, the zone of inhibition at 250 µg/mL in [1] turned out to be 26 mm; in experiment [3] it was 18 mm; in experiment [4], 26 mm; in experiment [5], 22 mm; in [6], 18 mm; in experiment [9], 24 mm. For the same compound, the zone of inhibition at 250 µg/mL in experiment [10] amounted to 26 mm; in experiment [11] it was 20 mm. In addition, the MIC50 in experiment [2] is 2.22 µg/mL (≈ 7.84 µM); in experiment [7] it was 4.65 µg/mL (≈ 16.4 µM); in [8], 3.17 µg/mL (≈ 11.2 µM).
As for `COc1ccc(/C=C/C(=O)c2ccc(N3CCNCC3)cc2)cc1`, the zone of inhibition at 250 µg/mL in experiment [1] is 22 mm; in experiment [3], 16 mm; in experiment [4], 18 mm; in experiment [5] it was 14 mm; in experiment [6], 24 mm; in [9], 18 mm. For the same compound, the zone of inhibition at 250 µg/mL in [10] is 14 mm; in experiment [11] it was 22 mm. Moreover, the MIC50 in experiment [2] amounted to 9.12 µg/mL (≈ 28.3 µM); in experiment [7] it was 16.2 µg/mL (≈ 50.4 µM); in experiment [8], 50 µg/mL (≈ 155 µM).
For `COc1cc(/C=C/C(=O)c2ccc(N3CCNCC3)cc2)cc(OC)c1OC`, the zone of inhibition at 250 µg/mL in [1] is 9 mm; in experiment [3], 9 mm; in experiment [4] it was 9 mm; in experiment [5] it was 6 mm; in experiment [6] it was 6 mm; in [9], 12 mm. For the same compound, the zone of inhibition at 250 µg/mL in [10] is 12 mm; in experiment [11], 8 mm. The MIC50 was found to be 65 µg/mL (≈ 170 µM) in experiment [2], 60 µg/mL (≈ 157 µM) in [7] and 75 µg/mL (≈ 196 µM) in [8].
In the case of `O=C(/C=C/c1ccc(Cl)cc1)c1ccc(N2CCNCC2)cc1`, the zone of inhibition at 250 µg/mL in [1] is 18 mm; in experiment [3], 14 mm; in experiment [4], 14 mm; in experiment [5] it was 16 mm; in experiment [6], 18 mm; in [9] it was 12 mm. Also, the values for the zone of inhibition at 250 µg/mL in experiment [10] and in [11] were 20 mm and 22 mm, respectively. Moreover, the results for the MIC50 in [2], in [7] and in [8] were 55 µg/mL (≈ 168 µM), 60 µg/mL (≈ 184 µM) and 60 µg/mL (≈ 184 µM), respectively.
Consider `O=C(/C=C/c1cccc([N+](=O)[O-])c1)c1ccc(N2CCNCC2)cc1`, for which the zone of inhibition at 250 µg/mL in experiment [1] stood at 16 mm; in experiment [3], 14 mm; in experiment [4], 18 mm; in experiment [5], 18 mm; in experiment [6] it was 24 mm; in experiment [9], 20 mm. For the same compound, the figures for the zone of inhibition at 250 µg/mL in experiment [10] and in experiment [11] were 18 mm and 26 mm, respectively. Further, the MIC50 in experiment [2] came to 6.75 µg/mL (≈ 20 µM); in experiment [7] it was 16.8 µg/mL (≈ 49.8 µM); in experiment [8] it was 18.6 µg/mL (≈ 55 µM).
Consider `O=C(O)c1cn(C2CC2)c2cc(N3CCNCC3)c(F)cc2c1=O` [CIPROFLOXACIN], for which the zone of inhibition at 250 µg/mL in experiment [3] stood at 24 mm; in experiment [5], 24 mm; in experiment [6] it was 22 mm; in experiment [9], 24 mm.
For the compound `OC(Cn1cncn1)(Cn1cncn1)c1ccc(F)cc1F` [FLUCONAZOLE], the zone of inhibition at 250 µg/mL in experiment [1], in experiment [4] and in experiment [10] was 29 mm throughout. The MIC50 in experiment [2], in [7] and in [8] was 50 µg/mL (≈ 163 µM) each time.

The values above are taken from ChEMBL document CHEMBL1149705, “Synthesis and antimicrobial evaluation of new chalcones containing piperazine or 2,5-dichlorothiophene moiety” (2007).
